Source: ChEMBL document CHEMBL1136006, “New PET imaging agent for the serotonin transporter: [(18)F]ACF (2-[(2-amino-4-chloro-5-fluorophenyl)thio]-N,N-dimethyl-benzenmethanamine)” (J Med Chem, 2002)

Tests used:
Rattus norvegicus [1] = species: Rattus norvegicus; assay: Organ distribution of [18F]ACF radiolabeled compound in rat heart after 120 min; assay type: ADME, organism-based; settings: in vivo, 2 h
Procedure, shortened: (§1)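 Rats, three per time point, under ether anesthesia; 30 μCi tracer in 0.2 mL saline injected into femoral vein. Sacrificed by cardiac excision under ether at 2, 30, 60, 120 or 240 min. Organs removed, weighed and counted; % dose/organ calculated against counts of 1% of initial dose counted at the same time. Average of three rats ± SD.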

Rattus norvegicus [2] = species: Rattus norvegicus; assay: Organ distribution of [18F]-ACF radiolabeled compound in rat muscle after 2 min; assay type: ADME, organism-based, Muscle tissue; settings: in vivo
Procedure, shortened: (§2)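 Under ether anesthesia, 30 μCi no-carrier-added tracer in 0.2 mL saline injected into the femoral vein. Rats killed by cardiac excision at the stated time. Organs were removed, weighed and counted; % dose/organ was calculated against counts of a 1% initial-dose standard. Three rats per time, average ± SD.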

Rattus norvegicus [3] = species: Rattus norvegicus; assay: Regional brain distribution of [18F]ACF radiolabeled compound in rat cortex after 60 min; assay type: ADME, organism-based; settings: in vivo, 1 h
Procedure, shortened: (§3)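 Rats (three per group) under ether anesthesia got 30 μCi tracer in 0.2 mL saline into the femoral vein and were killed by cardiac excision at the stated time. Cortex, striatum, hippocampus, cerebellum, hypothalamus and the rest of brain were dissected, weighed and gamma counted. %dose/g was taken against counts of a diluted initial dose. Regional ratios are each region's %dose/g over cerebellum's. Mean ± SD.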

Rattus norvegicus [4] = species: Rattus norvegicus; assay: Ratio of regional brain distribution of [18F]-ACF radiolabeled compound in rat hypothalamus to that of cerebellum after 2 min; assay type: ADME, organism-based; settings: in vivo; procedure, shortened: as §3
Rattus norvegicus [5] = species: Rattus norvegicus; assay: Organ distribution of [18F]-ACF radiolabeled compound in rat liver after 60 min; assay type: ADME, organism-based; settings: in vivo, 1 h; procedure, shortened: as §2
Rattus norvegicus [6] = species: Rattus norvegicus; assay: Regional brain distribution of [18F]-ACF radiolabeled compound in rat hippocampus after 30 min; assay type: ADME, organism-based; settings: in vivo, 0.5 h; procedure, shortened: as §3
Rattus norvegicus [7] = species: Rattus norvegicus; assay: Organ distribution of [18F]ACF radiolabeled compound in rat liver after 2 min; assay type: ADME, organism-based; settings: in vivo; procedure, shortened: as §1
Rattus norvegicus [8] = species: Rattus norvegicus; assay: Organ distribution of [18F]-ACF radiolabeled compound in rat muscle after 120 min; assay type: ADME, organism-based, Muscle tissue; settings: in vivo, 2 h; procedure, shortened: as §2
Rattus norvegicus [9] = species: Rattus norvegicus; assay: Organ distribution of [18F]-ACF radiolabeled compound in rat brain after 60 min; assay type: ADME, organism-based; settings: in vivo, 1 h; procedure, shortened: as §2
Rattus norvegicus [10] = assay: Effect of pretreatment with methylphenidate with a dose of 2 mg/kg (i.v.) on specific binding of [18F]ACF in rat brain cerebellum; dose/g; assay type: ADME, organism-based; set-up: dose 2 mg/kg, route intravenous; settings: in vivo, iv
Procedure, shortened: (§4)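 Rats pretreated iv with drug (2 mg/kg) or saline 5 min before iv [18F]ACF (50 μCi). Sacrificed 1 h after tracer. Brain regions were dissected, weighed and counted, and % dose/g was calculated against a diluted initial dose. Drug-treated rats were compared with saline controls by ANOVA/Dunnett's test (p<0.05). Three rats per point, average ± SD.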

Rattus norvegicus [11] = assay: Effect of pretreatment with (+)-McN5652 with a dose of 2 mg/kg (i.v.) on specific binding of [18F]ACF in rat brain striatum; assay type: ADME, organism-based; set-up: dose 2 mg/kg, route intravenous; settings: in vivo, iv; procedure, shortened: as §4
Rattus norvegicus [12] = assay: Effect of pretreatment with […] with a dose of 2 mg/kg (i.v.) on specific binding of [18F]ACF in rat brain blood; assay type: ADME, organism-based; set-up: dose 2 mg/kg, route intravenous; settings: in vivo, iv; procedure, shortened: as §4
Rattus norvegicus [13] = assay: Ratio of effect of pretreatment with (+)-McN5652 with a dose of 2 mg/kg (i.v.) on specific binding of [18F]ACF in rat brain cerebellum to that of cerebellum; assay type: ADME, organism-based; set-up: dose 2 mg/kg, route intravenous; settings: in vivo, iv
Procedure, shortened: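 Rats (three per point) pretreated iv with competing drug at 2 mg/kg or saline (control) 5 min before iv [18F]ACF (50 μCi). At 1 h post tracer, brain regions (cortex, striatum, hippocampus, cerebellum, hypothalamus, remainder) dissected, weighed, counted as % dose/g and expressed as ratio to cerebellum. Average ± SD; ANOVA with Dunnett's test vs saline controls, p < 0.05.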

Rattus norvegicus [14] = species: Rattus norvegicus; assay: Organ distribution of [18F]-ACF radiolabeled compound in rat skin after 60 min; assay type: ADME, organism-based; settings: in vivo, 1 h; procedure, shortened: as §2
Rattus norvegicus [15] = assay: Effect of pretreatment with methylphenidate with a dose of 2 mg/kg (i.v.) on specific binding of [18F]-ACF in rat brain remainder; assay type: ADME, organism-based; set-up: dose 2 mg/kg, route intravenous; settings: in vivo, iv; procedure, shortened: as §4
Rattus norvegicus [16] = species: Rattus norvegicus; assay: Regional brain distribution of [18F]ACF radiolabeled compound in rat striatum after 120 min; assay type: ADME, organism-based; settings: in vivo, 2 h
Procedure, shortened: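 Rats (3 per group) under ether anaesthesia received 30 μCi tracer in 0.2 mL saline into the femoral vein. Killed by cardiac excision under ether at the set time. Striatum and other brain regions dissected, weighed and gamma-counted. % dose/g calculated against counts of a diluted 1% initial-dose standard. Values given as average ± SD of three rats.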

Rattus norvegicus [17] = species: Rattus norvegicus; assay: Ratio of regional brain distribution of [18F]-ACF radiolabeled compound in rat striatum to that of cerebellum after 120 min; assay type: ADME, organism-based; settings: in vivo, 2 h; procedure, shortened: as §3
Rattus norvegicus [18] = species: Rattus norvegicus; assay: Organ distribution of [18F]ACF radiolabeled compound in rat brain after 120 min; assay type: ADME, organism-based; settings: in vivo, 2 h; procedure, shortened: as §1
Rattus norvegicus [19] = species: Rattus norvegicus; assay: Ratio of regional brain distribution of [18F]-ACF radiolabeled compound in rat remainder to that of cerebellum after 30 min; assay type: ADME, organism-based; settings: in vivo, 0.5 h; procedure, shortened: as §3
Rattus norvegicus [20] = species: Rattus norvegicus; assay: Regional brain distribution of [18F]ACF radiolabeled compound in rat cerebellum after 120 min; assay type: ADME, organism-based; settings: in vivo, 2 h; procedure, shortened: as §3
Rattus norvegicus [21] = species: Rattus norvegicus; assay: Regional brain distribution of [18F]ACF radiolabeled compound in rat hippocampus after 60 min; assay type: ADME, organism-based; settings: in vivo, 1 h; procedure, shortened: as §3
Rattus norvegicus [22] = species: Rattus norvegicus; assay: Organ distribution of [18F]ACF radiolabeled compound in rat brain after 2 min; assay type: ADME, organism-based; settings: in vivo; procedure, shortened: as §1
Rattus norvegicus [23] = species: Rattus norvegicus; assay: Organ distribution of [18F]ACF radiolabeled compound in rat bone after 120 min; assay type: ADME, organism-based, Bone element; settings: in vivo, 2 h; procedure, shortened: as §1
Rattus norvegicus [24] = species: Rattus norvegicus; assay: Organ distribution of [18F]-ACF radiolabeled compound in rat kidney after 60 min; assay type: ADME, organism-based; settings: in vivo, 1 h; procedure, shortened: as §2
Rattus norvegicus [25] = species: Rattus norvegicus; assay: Organ distribution of [18F]-ACF radiolabeled compound in rat spleen after 60 min; assay type: ADME, organism-based; settings: in vivo, 1 h; procedure, shortened: as §1
Rattus norvegicus [26] = assay: Effect of pretreatment with methylphenidate with a dose of 2 mg/kg (i.v.) on specific binding of [18F]-ACF in rat brain striatum; assay type: ADME, organism-based; set-up: dose 2 mg/kg, route intravenous; settings: in vivo, iv; procedure, shortened: as §4
Rattus norvegicus [27] = species: Rattus norvegicus; assay: Regional brain distribution of [18F]-ACF radiolabeled compound in rat cortex after 2 min; assay type: ADME, organism-based; settings: in vivo; procedure, shortened: as §3
Rattus norvegicus [28] = species: Rattus norvegicus; assay: Ratio of regional brain distribution of [18F]ACF radiolabeled compound in rat striatum to that of cerebellum after 30 min; assay type: ADME, organism-based; settings: in vivo, 0.5 h; procedure, shortened: as §3
Rattus norvegicus [29] = species: Rattus norvegicus; assay: Organ distribution of [18F]-ACF radiolabeled compound in rat lung after 30 min; assay type: ADME, organism-based; settings: in vivo, 0.5 h; procedure, shortened: as §2
Rattus norvegicus [30] = species: Rattus norvegicus; assay: Ratio of regional brain distribution of [18F]-ACF radiolabeled compound in rat cerebellum to that of cerebellum after 120 min; assay type: ADME, organism-based; settings: in vivo, 2 h
Procedure, shortened: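 Rats, three per time point, given 30 μCi tracer in 0.2 mL saline into femoral vein under ether anesthesia; killed at 2, 30, 60, 120 or 240 min. Cortex, striatum, hippocampus, cerebellum, hypothalamus and rest of brain dissected, weighed, counted; % dose/g against diluted initial dose, then each region divided by cerebellum. Average of three rats ± SD.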

Rattus norvegicus [31] = species: Rattus norvegicus; assay: Organ distribution of [18F]-ACF radiolabeled compound in rat brain after 30 min; assay type: ADME, organism-based; settings: in vivo, 0.5 h; procedure, shortened: as §2
Rattus norvegicus [32] = species: Rattus norvegicus; assay: Organ distribution of [18F]ACF radiolabeled compound in rat bone after 2 min; assay type: ADME, organism-based, Bone element; settings: in vivo; procedure, shortened: as §1
Rattus norvegicus [33] = species: Rattus norvegicus; assay: Ratio of regional brain distribution of [18F]ACF radiolabeled compound in rat hippocampus to that of cerebellum after 120 min; assay type: ADME, organism-based; settings: in vivo, 2 h; procedure, shortened: as §3
Rattus norvegicus [34] = species: Rattus norvegicus; assay: Regional brain distribution of [18F]ACF radiolabeled compound in rat cortex after 120 min; assay type: ADME, organism-based; settings: in vivo, 2 h; procedure, shortened: as §3
Rattus norvegicus [35] = species: Rattus norvegicus; assay: Regional brain distribution of [18F]ACF radiolabeled compound in rat hypothalamus after 60 min; assay type: ADME, organism-based; settings: in vivo, 1 h; procedure, shortened: as §3
Rattus norvegicus [36] = species: Rattus norvegicus; assay: Regional brain distribution of [18F]ACF radiolabeled compound in rat cerebellum after 60 min; assay type: ADME, organism-based; settings: in vivo, 1 h; procedure, shortened: as §3
Rattus norvegicus [37] = assay: Effect of pretreatment with (+)-McN5652 with a dose of 2 mg/kg (i.v.) on specific binding of [18F]ACF in rat brain hippocampus; assay type: ADME, organism-based; set-up: dose 2 mg/kg, route intravenous; settings: in vivo, iv; procedure, shortened: as §4

SMILES: CN(C)Cc1ccccc1Sc1cc(F)c(Cl)cc1N
- Dose/g (Rattus norvegicus [1]): 0.06 % dose/organ
- Dose/g (Rattus norvegicus [2]): 14.3 % dose/organ
- Dose/g (Rattus norvegicus [3]): 0.33%
- Ratio (Rattus norvegicus [4]): 1.37
- Dose/g (Rattus norvegicus [5]): 10.3 % dose/organ
- Dose/g (Rattus norvegicus [6]): 0.7%
- Dose/g (Rattus norvegicus [7]): 9.41 % dose/organ
- Dose/g (Rattus norvegicus [8]): 4.02 % dose/organ
- Dose/g (Rattus norvegicus [9]): 0.69 % dose/organ
- Dose/g (Rattus norvegicus [10]): 0.17%
- Dose/g (Rattus norvegicus [11]): 0.25%
- Dose/g (Rattus norvegicus [12]): 0.26%
- Ratio (Rattus norvegicus [13]): 1
- Dose/g (Rattus norvegicus [14]): 5.97 % dose/organ
- Dose/g (Rattus norvegicus [15]): 0.38%
- Dose/g (Rattus norvegicus [16]): 0.15%
- Ratio (Rattus norvegicus [17]): 2.97
- Dose/g (Rattus norvegicus [18]): 0.21 % dose/organ
- Ratio (Rattus norvegicus [19]): 1.8
- Dose/g (Rattus norvegicus [20]): 0.05%
- Dose/g (Rattus norvegicus [21]): 0.45%
- Dose/g (Rattus norvegicus [22]): 3.27 % dose/organ
- Dose/g (Rattus norvegicus [23]): 0.28 % dose/organ
- Dose/g (Rattus norvegicus [24]): 1.38 % dose/organ
- Dose/g (Rattus norvegicus [25]): 0.13 % dose/organ
- Dose/g (Rattus norvegicus [26]): 0.47%
- Dose/g (Rattus norvegicus [27]): 2.31%
- Ratio (Rattus norvegicus [28]): 2.06
- Dose/g (Rattus norvegicus [29]): 1.76 % dose/organ
- Ratio (Rattus norvegicus [30]): 1
- Dose/g (Rattus norvegicus [31]): 1.28 % dose/organ
- Dose/g (Rattus norvegicus [32]): 0.01 % dose/organ
- Ratio (Rattus norvegicus [33]): 2.67
- Dose/g (Rattus norvegicus [34]): 0.09%
- Dose/g (Rattus norvegicus [35]): 0.54%
- Dose/g (Rattus norvegicus [36]): 0.15%
- Dose/g (Rattus norvegicus [37]): 0.34%
